# From paper PMC8859983 (Biomaterials science, 2020)
# “Also recorded” adds a separate entry of the source.
# Legend:
# HUVEC cells = experiment: MTT cell cytotoxicity assay; assay type: cell-based, human; settings: 10 μM to 100 μM, 48 h, Fig. S2
# How it was run: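 HUVEC seeded at 4×10³–5×10³ cells/well and incubated 12 h. Then exposed to test compound at 10–100 μM for 48 h. MTT (5 mg mL⁻¹ stock in PBS) added for 4 h, formazan dissolved in DMSO, absorbance read at 490 nm.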
# [1] = biological target: T1, recombinant human MT1-MMP (Homo sapiens, UniProt P50281); experiment: Enzyme kinetics of fluorogenic probes, FRET peptide cleavage assay; assay type: biochemical; settings: for kcat/Km: specificity constant, 15 nM refolded MT1-MMP, 37 °C, pH 8.0, mean ± SD
# How it was run: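 Refolded His-tagged human MT1-MMP catalytic/hinge construct (E. coli), 15 nM, with 0.5–4.5 μM FRET probes at 37 °C. Initial cleavage rates measured over 28 s. Km and Vmax from Michaelis–Menten fit; kcat = Vmax/[enzyme]. Mean ± SD.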
# HT-1080 cells = experiment: Cell uptake / cell imaging of probes; assay type: cell-based, human; settings: for cell uptake: 5 μM probe, 2 h at 37 °C, FAM fluorescence, confocal imaging
# How it was run: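 HT-1080 cells in RPMI 1640 with 10% FBS, penicillin and streptomycin at 37 °C, 5% CO₂. Seeded on glass-bottom dishes overnight, then fresh medium. Incubated with 5 μM probe for 2 h at 37 °C, ± 5 μM GM6001. Washed three times with PBS, fixed 10 min in 4% paraformaldehyde, DAPI-stained, then imaged for FAM fluorescence.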
# HT-1080 tumor [2] = experiment: Optical in vivo imaging after intratumoral injection; design: species or system BALB/c nude mice; settings: 50 nmol intratumoral, IVIS; for fluorescence in the tumor site: 0.5–6 h post injection
# How it was run: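 Subcutaneous HT-1080 xenografts in nude mice; four groups (n = 3) with similar tumor size. Probe or control given intratumorally at 50 nmol. IVIS imaging of FAM (Ex/Em 492/518 nm) at 0.5, 1, 2, 4.5 and 6 h under 2.5% isoflurane in oxygen (1.5 L min⁻¹). Radiant efficiency quantified at tumor site.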
# HT-1080 tumor [3] = experiment: Ex vivo tumor imaging and biodistribution after intravenous injection; assay type: in vivo, BALB/c nude mice; settings: for fluorescence intensity / accumulation in the tumors: tumor cryosections 4.5 h post injection, n = 3 per group
# How it was run: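 BALB/c nude mice (4 weeks old) given 1×10⁶ HT-1080 cells in PBS subcutaneously, right flank. At tumor volume ~0.5–1 cm³, four groups (n = 3) received 50 nmol probe by tail-vein injection. Tumors harvested 4.5 h later, cryosectioned, stained with DiI (membrane) and DAPI (nuclei), and examined by fluorescence microscopy.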
# recombinant MT1-MMP = experiment: Fluorescence activation; assay type: biochemical, human; settings: for activation efficiency by MT1-MMP / selectivity for MT1-MMP compared with MMP-2: 1 μM probe; for activation efficiency by MT1-MMP: 15 nM MT1-MMP, 7 min incubation at 37 °C; for selectivity for MT1-MMP compared with MMP-2: 15 nM enzyme, 37 °C
# How it was run: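 Catalysis velocity: FRET probes at 1 μM incubated with 15 nM refolded recombinant MT1-MMP for 7 min at 37 °C. Fluorescence from substrate hydrolysis recorded at the set time.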
# [4] = biological target: T1, recombinant human MT1-MMP; experiment: Effect of binding peptide on catalysis of P-1 by MT1-MMP; assay type: biochemical; settings: binding peptide 0.47 μM to 640 μM, pre-incubated with MT1-MMP
# How it was run: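 His-tagged human MT1-MMP catalytic plus hinge domains (Tyr112–Ile318) expressed in E. coli BL21(DE3)pLysS. Purified on Ni-NTA in urea and refolded by gradient dialysis. Enzyme pre-incubated with binding peptide (0.47–640 μM) before cleavage of FRET peptide substrate. Ex 328/Em 393 nm.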
substance,measurement,setting,value
(FAM)-PLGLK-(Dabcyl)-AR-(PEG)12-HWKHLHNTKTFL [Probe P-7],cytotoxicity,HUVEC cells,low toxicity
same,Km value compared with P-5,"[1]; MT1-MMP, Table S1",much higher Km value of P-7 than P-5
same,kcat value compared with P-5,"[1]; MT1-MMP, Table S1",higher kcat value than P-5
same,cell uptake,HT-1080 cells,much higher cell uptake compared with the control cells MCF-7; also recorded: much higher cell uptake compared with P-8 and P-9
same,cell uptake in the presence of MMP inhibitor GM6001,"HT-1080 cells; HT-1080, 5 μM probe, GM6001 5 μM",decreased
same,time to maximum fluorescent intensity at tumor,"HT-1080 tumor [2]; Ex/Em 492/518 nm, n = 3 per group",about 1 h
same,location of the activated probe in frozen tissue slices,"HT-1080 tumor [3]; 50 nmol i.v., 4.5 h post injection",located in the cytosol
same,fluorescence intensity / accumulation in the tumors,HT-1080 tumor [3]; 50 nmol i.v.,strongest fluorescence intensity
same,organs in which the probe was activated (biodistribution),"HT-1080 tumor [3]; 50 nmol, tail vein injection, FAM fluorescence, Fig. S3","predominantly in the tumor, liver, and kidney"
(FAM)-PLGLK-(Dabcyl)-AR-HWKHLHNTKTFL [Probe P-9],activation efficiency by MT1-MMP,recombinant MT1-MMP,lower activation efficiency than P-7; also recorded: lower activation efficiency by MT1-MMP than P-8
same,selectivity for MT1-MMP compared with MMP-2,recombinant MT1-MMP,higher selectivity for MT1-MMP compared with MMP-2
same,substrate inhibition of MT1-MMP,recombinant MT1-MMP; data not included,induced the substrate inhibition of MT1-MMP at higher concentrations
same,cell uptake,HT-1080 cells,higher cell uptake than P-8
same,fluorescence in the tumor site,HT-1080 tumor [2],hardly detected
(FAM)-PLGLK-(Dabcyl)-AR-NH2 [Probe P-8],activation efficiency by MT1-MMP,recombinant MT1-MMP,lower activation efficiency than P-7
same,selectivity for MT1-MMP compared with MMP-2,recombinant MT1-MMP,higher selectivity for MT1-MMP compared with MMP-2
same,substrate inhibition of MT1-MMP,recombinant MT1-MMP; data not included,induced the substrate inhibition of MT1-MMP at higher concentrations
same,fluorescence in the tumor site,HT-1080 tumor [2],hardly detected
same,fluorescence intensity / accumulation in the tumors,HT-1080 tumor [3]; 50 nmol i.v.,weaker fluorescence intensities
(Mca)-PLGL-(Dpa)-AR-(PEG)6-HWKHLHNTKTFL [Probe P-4],kcat/Km,[1],4420 ± 370 M⁻¹ s⁻¹
(Mca)-PLGL-(Dpa)-AR-(PEG)12-HWKHLHNTKTFL [Probe P-5],fold decreased Km value compared with control probe P-1,[1]; MT1-MMP,5.4 fold
same,fold enhanced hydrolysis rate (kcat) compared with control probe P-1,[1]; MT1-MMP,2.5 fold
same,fold specificity (kcat/Km) to MT1-MMP compared with control probe P-1,[1]; MT1-MMP,~14 fold
same,kcat/Km,[1],6150 ± 440 M⁻¹ s⁻¹
same,selectivity for MT1-MMP compared with MMP-2,recombinant MT1-MMP,significantly higher activation folds when incubated with MT1-MMP than with MMP-2
(Mca)-PLGL-(Dpa)-AR-(PEG)24-HWKHLHNTKTFL [Probe P-6],kcat/Km,[1],1110 ± 90 M⁻¹ s⁻¹
(Mca)-PLGL-(Dpa)-AR-HWKHLHNTKTFL [Probe P-2],probe concentration above which substrate inhibition of MT1-MMP was induced,recombinant MT1-MMP; data not included,higher than 1.5 μM
"(Mca)-PLGL-(Dpa)-AR-NH2 [Probe P-1, reference compound]",kcat/Km,[1],450 ± 30 M⁻¹ s⁻¹
HWKHLHNTKTFL [MT1-AF7p],effect on the catalysis of P-1 by the recombinant MT1-MMP,[4],had no effect
